Columns and labels:
Type in all cases: functional
Escherichia coli [1] = assay: Bactericidal activity against Escherichia coli NIHJ JC-2 preincubated for 1 min before addition of growth medium measured after 40 to 48 hrs
Escherichia coli [2] = assay: Bactericidal activity against Escherichia coli NIHJ JC-2 preincubated for 3 mins before addition of growth medium measured after 40 to 48 hrs
Escherichia coli [3] = assay: Bactericidal activity against Escherichia coli NIHJ JC-2 preincubated for 5 mins before addition of growth medium measured after 40 to 48 hrs
Pseudomonas aeruginosa [4] = assay: Bactericidal activity against Pseudomonas aeruginosa PAO1 preincubated for 1 min before addition of growth medium measured after 40 to 48 hrs
Pseudomonas aeruginosa [5] = assay: Bactericidal activity against Pseudomonas aeruginosa PAO1 preincubated for 3 mins before addition of growth medium measured after 40 to 48 hrs
Pseudomonas aeruginosa [6] = assay: Bactericidal activity against Pseudomonas aeruginosa PAO1 preincubated for 5 mins before addition of growth medium measured after 40 to 48 hrs
Staphylococcus aureus [7] = assay: Bactericidal activity against methicillin-resistant Staphylococcus aureus 97-53 preincubated for 1 min before addition of growth medium measured after 40 to 48 hrs
Summary of the method: (§1)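 Read-out is the minimal bactericidal concentration (MBC), taken after 1, 3 and 5 min contact of compound with the test organism.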

Staphylococcus aureus [8] = assay: Bactericidal activity against methicillin-resistant Staphylococcus aureus 97-53 preincubated for 3 mins before addition of growth medium measured after 40 to 48 hrs; summary of the method: as §1
Staphylococcus aureus [9] = assay: Bactericidal activity against methicillin-resistant Staphylococcus aureus 97-53 preincubated for 5 mins before addition of growth medium measured after 40 to 48 hrs; summary of the method: as §1
Staphylococcus aureus [10] = assay: Bactericidal activity against methicillin-resistant Staphylococcus aureus KM 97-108 preincubated for 1 min before addition of growth medium measured after 40 to 48 hrs; summary of the method: as §1
Staphylococcus aureus [11] = assay: Bactericidal activity against methicillin-resistant Staphylococcus aureus KM 97-108 preincubated for 3 mins before addition of growth medium measured after 40 to 48 hrs; summary of the method: as §1
Staphylococcus aureus [12] = assay: Bactericidal activity against methicillin-resistant Staphylococcus aureus KM 97-108 preincubated for 5 mins before addition of growth medium measured after 40 to 48 hrs; summary of the method: as §1
Enterococcus [13] = assay: Bactericidal activity against vancomycin-resistant Enterococcus 49 preincubated for 1 min before addition of growth medium measured after 40 to 48 hrs; summary of the method: as §1
Enterococcus [14] = assay: Bactericidal activity against vancomycin-resistant Enterococcus 49 preincubated for 3 mins before addition of growth medium measured after 40 to 48 hrs; summary of the method: as §1
Enterococcus [15] = assay: Bactericidal activity against vancomycin-resistant Enterococcus 49 preincubated for 5 mins before addition of growth medium measured after 40 to 48 hrs; summary of the method: as §1
Pseudomonas aeruginosa [16] = assay: Bactericidal activity against Pseudomonas aeruginosa 12 preincubated for 1 min before addition of growth medium measured after 40 to 48 hrs
Pseudomonas aeruginosa [17] = assay: Bactericidal activity against Pseudomonas aeruginosa 12 preincubated for 3 mins before addition of growth medium measured after 40 to 48 hrs
Pseudomonas aeruginosa [18] = assay: Bactericidal activity against Pseudomonas aeruginosa 12 preincubated for 5 mins before addition of growth medium measured after 40 to 48 hrs
Staphylococcus aureus [19] = assay: Antibacterial activity against Staphylococcus aureus 209PJC after 24 hrs
Summary of the method: (§2)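 Value is the minimal inhibitory concentration (MIC) against the test organism, read after 24 h of incubation.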

Staphylococcus aureus [20] = assay: Antibacterial activity against methicillin-resistant Staphylococcus aureus 97-115 after 24 hrs
Summary of the method: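 Read-out is the minimal inhibitory concentration (MIC), taken after 24 h incubation with the test organism.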

Escherichia coli [21] = assay: Antibacterial activity against Escherichia coli NIHJ JC-2 after 24 hrs; summary of the method: as §2
Pseudomonas aeruginosa [22] = assay: Antibacterial activity against Pseudomonas aeruginosa PAO1; summary of the method: as §2
Staphylococcus aureus [23] = assay: Bactericidal activity against Staphylococcus aureus 209PJC preincubated for 1 min before addition of growth medium measured after 40 to 48 hrs
Staphylococcus aureus [24] = assay: Bactericidal activity against Staphylococcus aureus 209PJC preincubated for 3 mins before addition of growth medium measured after 40 to 48 hrs
Staphylococcus aureus [25] = assay: Bactericidal activity against Staphylococcus aureus 209PJC preincubated for 5 mins before addition of growth medium measured after 40 to 48 hrs
Staphylococcus aureus [26] = assay: Bactericidal activity against methicillin-resistant Staphylococcus aureus 97-115 preincubated for 1 min before addition of growth medium measured after 40 to 48 hrs; summary of the method: as §1
Staphylococcus aureus [27] = assay: Bactericidal activity against methicillin-resistant Staphylococcus aureus 97-115 preincubated for 3 mins before addition of growth medium measured after 40 to 48 hrs; summary of the method: as §1
Staphylococcus aureus [28] = assay: Bactericidal activity against methicillin-resistant Staphylococcus aureus 97-115 preincubated for 5 mins before addition of growth medium measured after 40 to 48 hrs; summary of the method: as §1

| SMILES | MBC (Escherichia coli [1]) | MBC (Escherichia coli [2]) | MBC (Escherichia coli [3]) | MBC (Pseudomonas aeruginosa [4]) | MBC (Pseudomonas aeruginosa [5]) | MBC (Pseudomonas aeruginosa [6]) | MBC (Staphylococcus aureus [7]) | MBC (Staphylococcus aureus [8]) | MBC (Staphylococcus aureus [9]) | MBC (Staphylococcus aureus [10]) | MBC (Staphylococcus aureus [11]) | MBC (Staphylococcus aureus [12]) | MBC (Enterococcus [13]) | MBC (Enterococcus [14]) | MBC (Enterococcus [15]) | MBC (Pseudomonas aeruginosa [16]) | MBC (Pseudomonas aeruginosa [17]) | MBC (Pseudomonas aeruginosa [18]) | MIC (Staphylococcus aureus [19]) | MIC (Staphylococcus aureus [20]) | also measured |
| --- | --- | --- | --- | --- | --- | --- | --- | --- | --- | --- | --- | --- | --- | --- | --- | --- | --- | --- | --- | --- | --- |
| N=C(NCCCCCCNC(=N)NC(=N)Nc1ccc(Cl)cc1)NC(=N)Nc1ccc(Cl)cc1.O=C(O)[C@H](O)[C@@H](O)[C@H](O)[C@H](O)CO | 62.5 µg/mL | 31.3 µg/mL | 15.6 µg/mL | > 500 µg/mL | > 500 µg/mL | > 500 µg/mL | 500 µg/mL | 250 µg/mL | 250 µg/mL | 500 µg/mL | 500 µg/mL | 500 µg/mL | > 1000 µg/mL | > 1000 µg/mL | > 1000 µg/mL | 125 µg/mL | 31.3 µg/mL | 31.3 µg/mL | 0.2 µg/mL | 3.1 µg/mL | MIC (Escherichia coli [21]): 1.6 µg/mL; MIC (Pseudomonas aeruginosa [22]): 50 µg/mL; MBC (Staphylococcus aureus [23]): 62.5 µg/mL; MBC (Staphylococcus aureus [24]): 62.5 µg/mL; MBC (Staphylococcus aureus [25]): 62.5 µg/mL; MBC (Staphylococcus aureus [26]): 1000 µg/mL; MBC (Staphylococcus aureus [27]): 250 µg/mL; MBC (Staphylococcus aureus [28]): 125 µg/mL |
| CC(=O)O.CCCCCCCCNC1=NC(C)(C)NC(NCCCCCC)=N1 | 12.5 µg/mL | 6.3 µg/mL | 6.3 µg/mL | 6.3 µg/mL | 3.1 µg/mL | 1.6 µg/mL | 50 µg/mL | 25 µg/mL | 25 µg/mL | 50 µg/mL | 25 µg/mL | 25 µg/mL | 25 µg/mL | 25 µg/mL | 12.5 µg/mL | 3.1 µg/mL | 3.1 µg/mL | 1.6 µg/mL | 0.8 µg/mL | 0.8 µg/mL | MIC (Escherichia coli [21]): 12.5 µg/mL; MIC (Pseudomonas aeruginosa [22]): 50 µg/mL; MBC (Staphylococcus aureus [23]): 12.5 µg/mL; MBC (Staphylococcus aureus [24]): 6.3 µg/mL; MBC (Staphylococcus aureus [25]): 6.3 µg/mL; MBC (Staphylococcus aureus [26]): 12.5 µg/mL; MBC (Staphylococcus aureus [27]): 6.3 µg/mL; MBC (Staphylococcus aureus [28]): 6.3 µg/mL |

From ChEMBL document CHEMBL1143313, “Synthesis of novel 4,6-di(substituted)amino-1,2-dihydro-1,3,5-triazine derivatives as topical antiseptic agents” (2009)
